Assays:
Antioxidant = conditions: read-out: IC50 antioxidant activity; DPPH, absorbance at 517 nm
Summary of the method: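 Test compound stocks at 22 mg/mL, diluted to working concentrations. DPPH radical was prepared at 4 mg per 100 mL pure methanol. Sample dilution and DPPH solution were mixed 1:2 by volume and left undisturbed overnight. Ascorbic acid in water served as the reference and was treated the same way. Absorbance was read at 517 nm, in triplicate.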

α-amylase = target: T1, α-amylase (Homo sapiens, UniProt P04746); assay: In vitro antidiabetic; format: biochemical
T1 sequence (P04746 16-511): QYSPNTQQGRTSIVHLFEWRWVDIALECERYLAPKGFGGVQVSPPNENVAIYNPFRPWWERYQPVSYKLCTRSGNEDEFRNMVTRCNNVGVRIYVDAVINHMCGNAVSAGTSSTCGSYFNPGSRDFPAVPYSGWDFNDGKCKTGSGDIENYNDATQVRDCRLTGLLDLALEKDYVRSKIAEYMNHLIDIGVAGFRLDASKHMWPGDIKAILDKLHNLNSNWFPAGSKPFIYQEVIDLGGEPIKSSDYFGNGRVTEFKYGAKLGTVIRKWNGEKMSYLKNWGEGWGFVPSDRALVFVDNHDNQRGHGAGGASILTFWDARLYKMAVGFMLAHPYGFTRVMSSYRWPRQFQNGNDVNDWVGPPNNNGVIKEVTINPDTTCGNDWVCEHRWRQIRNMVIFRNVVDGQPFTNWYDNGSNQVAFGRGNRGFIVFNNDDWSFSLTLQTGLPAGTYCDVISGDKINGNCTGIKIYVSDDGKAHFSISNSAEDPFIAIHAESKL

Row | SMILES | IC50 (Antioxidant) | IC50 (α-amylase) | inhibition against diabetes (in words) (α-amylase; conclusion, qualitative grade)
1 | C=CCOC(=O)c1ccccc1C(=O)OCC [HR3, 1-allyl 2-ethyl phthalate] | 15.1 µM | – | –
2 | CC(C)CCCCCOC(=O)c1ccccc1C(=O)OCCCCCC(C)C [HR5, bis (6-methylheptyl) phthalate] | 15.6 µM | 11.7 µM | excellent inhibition

Source: article PMC10500580 (ACS Omega, 2023)
